{"source": "ChEMBL document CHEMBL3046072", "about": "“Plant P5C reductase as a new target for aminomethylenebisphosphonates” (J Agric Food Chem, 2007)", "target": "T1, Pyrroline-5-carboxylate reductase (Arabidopsis thaliana, UniProt P54904)", "T1 sequence (P54904 whole entry)": "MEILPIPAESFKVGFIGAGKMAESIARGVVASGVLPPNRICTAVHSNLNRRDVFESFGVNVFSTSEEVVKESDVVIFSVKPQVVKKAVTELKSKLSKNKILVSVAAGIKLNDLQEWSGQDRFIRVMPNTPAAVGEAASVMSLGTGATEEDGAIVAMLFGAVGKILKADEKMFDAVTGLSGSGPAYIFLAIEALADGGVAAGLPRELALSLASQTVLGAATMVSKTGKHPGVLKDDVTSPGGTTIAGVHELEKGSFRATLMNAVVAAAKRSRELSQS", "experiment": "Inhibition of Arabidopsis thaliana P5C reductase catalytic activity", "details": "read-out: I50", "method_in_brief": "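P5C reductase partially purified from A. thaliana Columbia suspension-cultured cells by ammonium sulfate cut and two DEAE-Sephacel steps. Assay at 35 °C: 100 mM Tris-HCl pH 8.0, 0.1 mM MgCl2, 2 mM DL-P5C, 0.25 mM NADH. Read as NADH oxidation at 340 nm, or as P5C loss by ninhydrin at 535 nm. Inhibitor neutralised to pH 7.4, tested over 0.010–5 mM. I50 from regression of % control activity versus log concentration.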"}
{"smiles": "O=P(O)(O)C(Nc1cc(Cl)cc(Cl)c1)P(=O)(O)O", "note": "[(3,5-DICHLOROPHENYLAMINO)METHYLENEDIPHOSPHONIC ACID]", "values": [{"measurement": "IC50", "result": 77, "unit": "µM"}]}
